Results from ChEMBL document CHEMBL3272265, “Interferon inducing activities of derivatives of 1,3-dimethyl-4-(3-dimethylaminopropylamino)-1H-pyrazolo(3,4-b)quinoline and related compounds” (J Med Chem, 1976).
Activity calls are given as the source filed them. The rule behind the calls is not given here.

Assays:
Mus musculus [1] = assay: Induction of interferon level in CD-1 mouse serum at 300 mg/kg, ip after 18 to 20 hrs by vesicular stomatitis virus plaque reduction assay; type: functional, organism-based; set-up: dose 300 mg/kg
Method in brief: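 Dosing was oral or ip in 15-g female CD-1 mice, at least three per dose level, with compound in sterile distilled water as a solution or suspension. Pooled sera were collected 18–20 hr after dosing. Interferon units/ml were quantified by a plaque reduction assay on mouse L cells with vesicular stomatitis virus challenge, run against an NIAID reference mouse interferon standard.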

Mus musculus [2] = assay: Induction of interferon level >= 32 units/mL in po dosed CD-1 mouse serum after 18 to 20 hrs by vesicular stomatitis virus plaque reduction assay; type: functional; conditions: CD-1, Serum, read-out: MED
Method in brief: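 Female CD-1 mice (15 g; at least three per dose) received compound dissolved or suspended in sterile distilled water, orally or ip. They were bled 18–20 hr later and sera pooled. Interferon was titrated by plaque reduction in mouse L cells challenged with vesicular stomatitis virus, with an NIAID reference mouse interferon standard. MED was the lowest dose giving ≥32 units/ml. Top doses were 400 mg/kg po and 300 mg/kg ip.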

Mus musculus [3] = assay: Toxicity in CD-1 mouse at 300 mg/kg, ip; type: organism-based; set-up: dose 300 mg/kg, route intraperitoneal; conditions: in vivo

Cc1cc(Nc2ccccc2C(=O)NCCCN(C)C)n(C)n1
Activity (Mus musculus [1]): inactive

Cc1nn(C)c2nc3ccccc3c(S)c12
Activity (Mus musculus [1]): inactive

Cc1nn(-c2ccc(C(=O)O)cc2)c2nc3ccccc3c(NCCCN(C)C)c12
Activity (Mus musculus [1]): inactive

CN(C)CCCNc1ccnc2ccccc12
Activity (Mus musculus [1]): inactive

Cc1nn(C)c2nc3ccccc3c(NCCCN(CCO)CCO)c12
Activity (Mus musculus [1]): inactive

Cc1nn(C)c2nc3ccccc3c(NCCCN3CCCC3)c12.Cl
minimal effective dose (Mus musculus [2]): 200 mg/kg

COc1ccc(-n2nc(C)c3c(NCCCN(C)C)c4ccccc4nc32)cc1
Activity (Mus musculus [1]): inactive

Cc1nn(C)c2nc3ccccc3c(NCCCCCCN(C)C)c12.Cl
minimal effective dose (Mus musculus [2]): 200 mg/kg

Cc1nn(C)c2nc3ccccc3c(NCCCCN(C)C)c12.Cl
minimal effective dose (Mus musculus [2]): 200 mg/kg

CCN(CC)CC(O)CNc1c2ccccc2nc2c1c(C)nn2C.Cl (stereo not given)
minimal effective dose (Mus musculus [2]): 400 mg/kg

Cc1nn(C)c2nc3ccc(S(=O)(=O)NCCCN(C)C)cc3c(NCCCN(C)C)c12
Activity (Mus musculus [1]): inactive

Cc1nn(C)c2nc3cc(C(=O)O)ccc3c(NCCCN(C)C)c12
Activity (Mus musculus [1]): inactive

CNCc1c2ccccc2nc2c1c(C)nn2C
Activity (Mus musculus [1]): inactive

Cc1nn(C)c2nc3ccc(F)cc3c(NCCCN(C)C)c12.Cl
minimal effective dose (Mus musculus [2]): ≥ 400 mg/kg

Cc1n[nH]c2nc3ccccc3c(NCCCN(C)C)c12
Activity (Mus musculus [1]): inactive

CN(C)CCCNc1c2ccccc2nc2c1ccn2C
minimal effective dose (Mus musculus [2]): 200 mg/kg

CN(C)CCCNc1c2ccccc2nc2c1cnn2C.Cl
minimal effective dose (Mus musculus [2]): 200 mg/kg

COC(=O)CCCNc1c2ccccc2nc2c1c(C)nn2C
Activity (Mus musculus [1]): inactive

Cc1cc(Nc2ccccc2CNCCCN(C)C)n(C)n1
Activity (Mus musculus [1]): inactive

Cc1nn(C)c2nc3ncncc3c(NCCCN(C)C)c12
Activity (Mus musculus [1]): inactive

Cc1nn(C)c2nc3cc(C(=O)NCCCN(C)C)ccc3c(NCCCN(C)C)c12
Activity (Mus musculus [1]): inactive

Cc1nn(C)c2nc3ccccc3c(N3CCCCC3CCN(C)C)c12 (stereo not given)
Activity (Mus musculus [1]): inactive

CC(=O)Nc1ccc2nc3c(c(C)nn3C)c(NCCCN(C)C)c2c1
Activity (Mus musculus [1]): inactive

Cc1nn(CC(=O)O)c2nc3ccccc3c(NCCCN(C)C)c12
Activity (Mus musculus [1]): inactive

Cc1nn(C)c2nc3ccc(S(=O)(=O)O)cc3c(NCCCN(C)C)c12
Activity (Mus musculus [1]): inactive

Cc1nn(C)c2nc3ccc(N)cc3c(NCCCN(C)C)c12
Activity (Mus musculus [1]): inactive

Cc1cc(Nc2c3ccccc3nc3c2c(C)nn3C)n(C)n1
Activity (Mus musculus [1]): inactive

Cc1nn(C)c2nc3cc([N+](=O)[O-])ccc3c(NCCCN(C)C)c12
Activity (Mus musculus [1]): inactive

Cc1nn(C)c2nc3ccccc3c(CCNCCCNCCCN(C)C)c12
Activity (Mus musculus [1]): inactive

COC(=O)c1ccc2c(NCCCN(C)C)c3c(C)nn(C)c3nc2c1
Activity (Mus musculus [1]): inactive

Cc1nn(C)c2nc3cc(O)ccc3c(NCCCN(C)C)c12
Activity (Mus musculus [1]): inactive

Cc1nn(CC(=O)NCCCN(C)C)c2nc3ccccc3c(NCCCN(C)C)c12
Activity (Mus musculus [1]): inactive

Cc1nn(CCO)c2nc3ccccc3c(NCCCN(C)C)c12
Activity (Mus musculus [1]): inactive

CN(C)CCCNc1ccncc1
Activity (Mus musculus [1]): inactive

Cc1nn(C)c2nc3ccccc3c(NC34CC5CC(CC(C5)C3)C4)c12
Activity (Mus musculus [1]): inactive

Cc1nn(C)c2nc3ccccc3c(NCCCNC3CCCCC3)c12.Cl
Activity (Mus musculus [3]): Toxic

Cc1nn(C)c2nc3ccccc3c(NCCCC(=O)O)c12
Activity (Mus musculus [1]): inactive

Cc1nn(C)c2nc3ccccc3c(NCCCNC=O)c12
Activity (Mus musculus [1]): inactive

Cc1nn(C)c2nc3ccc(S(N)(=O)=O)cc3c(NCCCN(C)C)c12
Activity (Mus musculus [1]): inactive

Cc1nn(-c2ccccc2)c2nc3ccccc3c(NCCCN(C)C)c12
Activity (Mus musculus [1]): inactive

Cc1nn(C)c2nc3cccc(N)c3c(NCCCN(C)C)c12
Activity (Mus musculus [1]): inactive

Cc1nn(C)c2nc3ccc(O)cc3c(NCCCN(C)C)c12
Activity (Mus musculus [1]): inactive

Cc1nn(C)c2nc3c(Cl)cccc3c(NCCCN(C)C)c12
Activity (Mus musculus [1]): inactive

Cc1nn(C)c2nc3ccccc3c(NCc3ccccc3N(C)C)c12
Activity (Mus musculus [1]): inactive

Cc1cc(NCCCNc2c3ccccc3nc3c2c(C)nn3C)n(C)n1
Activity (Mus musculus [1]): inactive
